Here are results for six compounds from ChEMBL document CHEMBL1157688, “Novel tumor-targeted RGD peptide-camptothecin conjugates: synthesis and biological evaluation” (Bioorg Med Chem, 2010).

Series [1] addresses T1, Integrin alpha-V/beta-5 (Homo sapiens, UniProt P06756+P18084). Description: Inhibition of integrin alphaVbeta5 receptor-mediated adhesion of human A498 cells to vitronectin after 1 hr by toluidine blue staining. It is filed as cell-based. The method in brief:
(§1)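 Wells were coated 2 h at room temperature with human vitronectin and blocked 1 h with 1% BSA. Tumor cells in serum-free medium with 1% BSA were plated with compounds at 0.1 to 100 and incubated 1 h. Cells were washed with PBS, fixed 10 min in 4% paraformaldehyde and stained 10 min with 1% toluidine blue.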
Target sequence in this assay (P06756 31-889 limits assumed): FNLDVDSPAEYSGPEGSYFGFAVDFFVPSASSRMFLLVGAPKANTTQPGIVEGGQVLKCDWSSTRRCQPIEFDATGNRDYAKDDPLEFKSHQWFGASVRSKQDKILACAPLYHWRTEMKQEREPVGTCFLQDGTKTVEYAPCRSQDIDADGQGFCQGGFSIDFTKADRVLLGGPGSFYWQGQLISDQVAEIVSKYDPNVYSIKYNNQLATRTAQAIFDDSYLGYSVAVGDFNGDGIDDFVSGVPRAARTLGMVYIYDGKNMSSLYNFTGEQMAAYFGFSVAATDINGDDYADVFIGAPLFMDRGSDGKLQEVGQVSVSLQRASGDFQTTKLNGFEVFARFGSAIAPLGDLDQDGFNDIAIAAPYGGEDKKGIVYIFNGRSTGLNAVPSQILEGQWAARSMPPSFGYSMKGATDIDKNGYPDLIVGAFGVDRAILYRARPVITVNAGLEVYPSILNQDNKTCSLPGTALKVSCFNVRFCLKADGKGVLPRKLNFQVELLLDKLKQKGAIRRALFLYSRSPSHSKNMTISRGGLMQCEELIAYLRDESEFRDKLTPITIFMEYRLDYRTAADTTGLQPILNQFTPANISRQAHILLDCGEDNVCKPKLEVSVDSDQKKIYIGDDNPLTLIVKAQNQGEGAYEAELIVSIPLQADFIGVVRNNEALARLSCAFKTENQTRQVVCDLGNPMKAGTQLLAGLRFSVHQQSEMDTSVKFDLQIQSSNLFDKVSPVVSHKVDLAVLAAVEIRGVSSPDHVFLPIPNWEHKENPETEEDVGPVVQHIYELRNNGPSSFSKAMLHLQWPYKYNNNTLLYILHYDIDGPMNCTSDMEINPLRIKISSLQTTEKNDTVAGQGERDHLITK
Target sequence in this assay (P06756 891-1048 limits assumed): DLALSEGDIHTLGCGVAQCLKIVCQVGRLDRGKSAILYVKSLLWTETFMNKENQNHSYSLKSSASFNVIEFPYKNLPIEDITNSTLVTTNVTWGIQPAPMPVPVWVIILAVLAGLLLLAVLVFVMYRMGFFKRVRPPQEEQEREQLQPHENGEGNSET
Target sequence in this assay (P18084 24-799 limits assumed): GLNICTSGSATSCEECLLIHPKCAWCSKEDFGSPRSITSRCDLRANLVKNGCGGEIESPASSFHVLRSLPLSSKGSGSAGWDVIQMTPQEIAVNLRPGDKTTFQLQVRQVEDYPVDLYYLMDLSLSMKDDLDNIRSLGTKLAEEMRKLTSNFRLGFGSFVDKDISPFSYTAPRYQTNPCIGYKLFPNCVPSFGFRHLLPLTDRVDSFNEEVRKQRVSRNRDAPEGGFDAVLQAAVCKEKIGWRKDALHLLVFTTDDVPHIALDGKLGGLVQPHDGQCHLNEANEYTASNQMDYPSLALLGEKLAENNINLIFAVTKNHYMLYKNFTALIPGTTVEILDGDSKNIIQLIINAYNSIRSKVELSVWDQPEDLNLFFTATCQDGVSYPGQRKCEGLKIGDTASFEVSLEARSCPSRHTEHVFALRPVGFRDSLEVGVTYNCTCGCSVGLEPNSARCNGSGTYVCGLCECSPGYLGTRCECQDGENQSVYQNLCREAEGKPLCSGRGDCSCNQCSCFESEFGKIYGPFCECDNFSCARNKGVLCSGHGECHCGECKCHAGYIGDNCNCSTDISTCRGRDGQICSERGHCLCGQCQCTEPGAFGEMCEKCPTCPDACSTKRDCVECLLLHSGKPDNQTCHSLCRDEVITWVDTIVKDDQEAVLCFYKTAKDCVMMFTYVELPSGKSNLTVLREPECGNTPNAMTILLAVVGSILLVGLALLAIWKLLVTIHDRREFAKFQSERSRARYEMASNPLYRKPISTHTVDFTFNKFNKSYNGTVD

Series [2] addresses T2, Integrin alpha-V/beta-3 (Homo sapiens, UniProt P05106+P06756). In words: Displacement of [125I]echistatin from integrin alphaVbeta3 receptor after 3 hrs by gamma counting. It is filed as protein-complex assay. The note with it: read-out: IC50.
Target sequence in this assay (P05106 27-788 limits assumed): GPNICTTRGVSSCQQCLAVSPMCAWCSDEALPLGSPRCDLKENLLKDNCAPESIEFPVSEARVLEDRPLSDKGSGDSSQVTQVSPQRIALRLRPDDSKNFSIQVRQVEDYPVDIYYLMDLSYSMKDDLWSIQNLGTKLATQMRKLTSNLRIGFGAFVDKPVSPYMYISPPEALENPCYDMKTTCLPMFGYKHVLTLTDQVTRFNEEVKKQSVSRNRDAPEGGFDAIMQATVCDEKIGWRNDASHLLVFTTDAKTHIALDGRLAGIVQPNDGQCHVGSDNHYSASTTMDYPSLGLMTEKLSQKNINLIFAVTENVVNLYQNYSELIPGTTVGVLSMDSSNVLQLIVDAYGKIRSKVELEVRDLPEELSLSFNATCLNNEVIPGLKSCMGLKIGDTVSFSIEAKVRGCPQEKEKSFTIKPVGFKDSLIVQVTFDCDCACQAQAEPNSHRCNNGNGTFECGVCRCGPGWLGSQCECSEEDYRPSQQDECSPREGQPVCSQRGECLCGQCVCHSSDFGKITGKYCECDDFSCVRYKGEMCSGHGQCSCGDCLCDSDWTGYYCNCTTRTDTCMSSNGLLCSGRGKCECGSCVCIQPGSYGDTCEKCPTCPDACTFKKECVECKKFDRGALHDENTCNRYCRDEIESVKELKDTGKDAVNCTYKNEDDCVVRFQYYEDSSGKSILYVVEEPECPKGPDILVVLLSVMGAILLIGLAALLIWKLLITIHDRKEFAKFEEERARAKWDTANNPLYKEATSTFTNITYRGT
Target sequence in this assay (P06756 31-889 limits assumed): as the sequence (P06756 31-889 limits assumed) above
Target sequence in this assay (P06756 891-1048 limits assumed): as the sequence (P06756 891-1048 limits assumed) above
Series [3] addresses T2, Integrin alpha-V/beta-3. Description: Inhibition of integrin alphaVbeta3 receptor-mediated adhesion of human A498 cells to vitronectin after 1 hr by toluidine blue staining. It is filed as cell-based. An outline of the steps: as §1
Target sequence in this assay (P05106 27-788 limits assumed): as the sequence (P05106 27-788 limits assumed) above
Target sequence in this assay (P06756 31-889 limits assumed): as the sequence (P06756 31-889 limits assumed) above
Target sequence in this assay (P06756 891-1048 limits assumed): as the sequence (P06756 891-1048 limits assumed) above
In series [4] the target is T1, Integrin alpha-V/beta-5. Description: Displacement of [125I]echistatin from integrin alphaVbeta5 receptor after 3 hrs by gamma counting. Format: protein-complex assay.
Target sequence in this assay (P06756 31-889 limits assumed): as the sequence (P06756 31-889 limits assumed) above
Target sequence in this assay (P06756 891-1048 limits assumed): as the sequence (P06756 891-1048 limits assumed) above
Target sequence in this assay (P18084 24-799 limits assumed): as the sequence (P18084 24-799 limits assumed) above
For series [5], the system named is A498. Description: Cytotoxicity against human A498 cells after 72 hrs by sulforhodamine B assay. The note with it: A498, 72 h. It is filed as functional, cell-based. The method in brief: (§2)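 Tumor cells were seeded in 96-well plates and exposed the next day to a range of drug concentrations for 72 h. Surviving cells were quantified by sulforhodamine B staining, and IC50 ± SD was derived by curve fitting.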

The subject of series [6] is A2780. In words: Cytotoxicity against human A2780 cells after 72 hrs by sulforhodamine B assay. Format: functional, cell-based. The note with it: A2780, 72 h. An outline of the steps: as §2
A further series deals with PC-3. In words: Cytotoxicity against human PC3 cells after 72 hrs by sulforhodamine B assay. It is filed as functional, cell-based. The note with it: PC-3, 72 h. An outline of the steps: as §2
Series [7] deals with T1, Integrin alpha-V/beta-5. In words: Inhibition of integrin alphaVbeta5 receptor-mediated adhesion of human A2780 cells to vitronectin after 1 hr by toluidine blue staining. Format: cell-based. The method in brief: as §1
Target sequence in this assay (P06756 31-889 limits assumed): as the sequence (P06756 31-889 limits assumed) above
Target sequence in this assay (P06756 891-1048 limits assumed): as the sequence (P06756 891-1048 limits assumed) above
Target sequence in this assay (P18084 24-799 limits assumed): as the sequence (P18084 24-799 limits assumed) above
Series [8] is described as follows: Chemical stability assessed as half life at 100 uM at pH 5 by HPLC analysis. Format: physicochemical. The note with it: buffer. The method in brief:
(§3)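 Compounds were dissolved in DMSO and diluted to 100 (final, 1% DMSO) in phosphate buffer for pH 7.4 or acetate buffer for pH 5.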

The nature of series [9]: Chemical stability assessed as half life at 100 uM at pH 7.4 by HPLC analysis. Conditions: buffer; call rule not given here. Format: physicochemical. An outline of the steps:
as §3

Another series deals with Integrin alpha-V (Homo sapiens, UniProt P06756). Description: Binding affinity to integrin alphaV receptor in human PC3 cells. Format: cell-based. The note with it: PC-3. An outline of the steps:
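Tumor cells in serum-free medium with 1% BSA were plated for 1 h on wells precoated with 5 µg/ml human vitronectin and blocked with 1% BSA. Compounds were tested at 0.1–100 µM. Adherent cells were fixed with 4% paraformaldehyde, stained with 1% toluidine blue, solubilized in 1% SDS and read by absorbance. IC50 ± SD from curve fitting.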

The target of series [10] is T1, Integrin alpha-V/beta-5. In words: Binding affinity to integrin alphaVbeta5 receptor in human A498 cells. It is filed as cell-based.
The target of series [11] is T1, Integrin alpha-V/beta-5. Description: Binding affinity to integrin alphaVbeta5 receptor in human A2780 cells. Format: cell-based.
For series [12], the target named is T2, Integrin alpha-V/beta-3. In words: Binding affinity to integrin alphaVbeta3 receptor in human A498 cells. It is filed as cell-based.
The subject of series [13] is A2780. In words: Antitumor activity against human A2780 cells xenografted in nude mouse assessed as tumor volume inhibition at 48 mg/kg, sc QD for 5 days measured after 17 days of tumor implantation relative to control. It is filed as functional. The note with it: route subcutaneous. An outline of the steps:
(§4)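 Nude mice bearing A2780 human ovarian carcinoma xenografts were dosed from day 2 after tumor injection, either ip every fourth day ×4 or sc daily ×5, at 10 mL/kg. Tumor volume was calculated from the shortest and longest diameters on day 16 or 17. TVI% is relative to vehicle-treated controls (mean ± SE, Mann–Whitney). Body weight was monitored for toxicity.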

Series [14] has as its system Mus musculus. In words: Metabolic stability in nude mouse xenografted with human A2780 cells assessed as release of free namitecan in blood at 48 mg/kg, ip administered as single dose every fourth day for four times. It is filed as ADME, organism-based. Set-up: dose 48 mg/kg, route intraperitoneal. Conditions: in vivo.
In series [15] the test system is A2780. Description: Antitumor activity against human A2780 cells xenografted in nude mouse assessed as tumor volume inhibition at 48 mg/kg, ip administered as single dose every fourth day for four times measured after 16 days of tumor implantation relative to control. It is filed as functional. The note with it: 384 h, route intraperitoneal. The method in brief:
as §4

Series [16] has as its system A498. Description: Cellular uptake in human A498 cells at IC50 after 48 hrs by HPLC-FL analysis. Format: ADME, cell-based. Conditions: a498, 48 h. The method in brief:
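A-498 cells (6.2×10^5 per dish) were treated 24 h after seeding and sampled at 5, 24, 48 and 72 h. Cells were PBS-washed, scraped and pelleted, then lysed by five freeze-thaw cycles. Lysates were extracted with methanol/acetonitrile (1:1) and analyzed by isocratic HPLC with fluorescence detection. Lysate protein was measured by Bradford assay.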

The subject of series [17] is Mus musculus. In words: Metabolic stability in nude mouse xenografted with human A2780 cells assessed as release of free namitecan in blood at 48 mg/kg, sc QD for 5 days. Conditions: in vivo, 120 h. Format: ADME, organism-based. Set-up: dose 48 mg/kg, route subcutaneous.
Series [18] relates to Mus musculus. In words: AUC (0 to infinity) in nude mouse xenografted with human A2780 cells at 48 mg/kg, sc QD for 5 days. It is filed as ADME, organism-based. Set-up: time infinity, dose 48 mg/kg, route subcutaneous. Conditions: in vivo, 120 h.
Series [19] relates to Mus musculus. In words: AUC (0 to infinity) in nude mouse xenografted with human A2780 cells at 48 mg/kg, ip administered as single dose every fourth day for four times. Format: ADME, organism-based. Set-up: time infinity, dose 48 mg/kg, route intraperitoneal. Conditions: in vivo.

Chain of Integrin alpha-V (P06756 31-889 limits assumed): as the sequence (P06756 31-889 limits assumed) above
Chain of Integrin alpha-V (P06756 891-1048 limits assumed): as the sequence (P06756 891-1048 limits assumed) above

Take `CC[C@@]1(O)C(=O)OCc2c1cc1n(c2=O)Cc2c-1nc1ccccc1c2/C=N/OCCNC(=O)CCC(=O)NCc1ccc(C[C@@H]2NC(=O)[C@@H](Cc3ccccc3)NC(=O)[C@H](CC(=O)O)NC(=O)CNC(=O)[C@H](CCCNC(=N)N)NC2=O)cc1`: the IC50 amounted to 5.4 µM on Integrin alpha-V/beta-5 [1]; 0.00727 µM on Integrin alpha-V/beta-3 [2]; 5.4 µM on Integrin alpha-V/beta-3 [3]; 0.00839 µM on Integrin alpha-V/beta-5 [4]; 4.3 µM in the series with A498 [5]; 0.16 µM with A2780 [6]. In the series on PC-3, this compound showed an IC50 of 4.7 µM.
As for `CC[C@@]1(O)C(=O)OCc2c1cc1n(c2=O)Cc2c-1nc1ccccc1c2CC/C=N/NC(=O)COCCOCCOCC(=O)NCc1ccc(C[C@@H]2NC(=O)[C@@H](Cc3ccccc3)NC(=O)[C@H](CC(=O)O)NC(=O)CNC(=O)[C@H](CCCNC(=N)N)NC2=O)cc1`, the half-inhibitory concentration (IC50) at Integrin alpha-V/beta-3 [2] was determined as 0.00601 µM; against Integrin alpha-V/beta-5 [7], 12.9 µM; on Integrin alpha-V/beta-5 [4], 0.0229 µM; with A2780 [6], 0.017 µM; in the series with PC-3 it was 0.42 µM. In addition, the values for the half-life at 100 µM in series [8] and in [9] were less than 0.0333 h and 5.8 h, respectively.
In the case of `CC[C@@]1(O)C(=O)OCc2c1cc1n(c2=O)Cc2c-1nc1ccccc1c2/C=N/NC(=O)COCCOCCOCC(=O)NCc1ccc(C[C@@H]2NC(=O)[C@@H](Cc3ccccc3)NC(=O)[C@H](CC(=O)O)NC(=O)CNC(=O)[C@H](CCCNC(=N)N)NC2=O)cc1`, the IC50 was determined as 0.0117 µM at Integrin alpha-V/beta-3 [2]; 6.7 µM against Integrin alpha-V/beta-5 [7]; 0.0599 µM on Integrin alpha-V/beta-5 [4]; 0.09 µM in the series with A2780 [6]; 0.22 µM in the series on PC-3. The half-life at 100 µM in [8] is 25 h; in series [9], 6 h.
For the compound `N=C(N)NCCC[C@@H]1NC(=O)[C@H](CCCC(=O)O)NC(=O)[C@@H](Cc2ccccc2)NC(=O)[C@H](CC(=O)O)NC(=O)CNC1=O`, the Activity entry on Integrin alpha-V, at Integrin alpha-V/beta-5 [10], on Integrin alpha-V/beta-5 [11] and on Integrin alpha-V/beta-3 [12] was “Dose-dependent effect” each time. The IC50 in the series on A498 [5], in the series on A2780 [6] and in the series on PC-3 was greater than 1000 µM each time.
`CC[C@@]1(O)C(=O)OCc2c1cc1n(c2=O)Cc2c-1nc1ccccc1c2/C=N/OCCNC(=O)COCCOCCOCC(=O)NCc1ccc(C[C@@H]2NC(=O)[C@@H](Cc3ccccc3)NC(=O)[C@H](CC(=O)O)NC(=O)CNC(=O)[C@H](CCCN=C(N)N)NC2=O)cc1`: the inhibition in vivo at 48 mg/kg with A2780 [13] is 37%; in the series on A2780 [15], 43%. Also, the IC50 amounted to 3.1 µM against Integrin alpha-V/beta-5 [1]; 0.0125 µM at Integrin alpha-V/beta-3 [2]; 3.1 µM on Integrin alpha-V/beta-3 [3]; 1.8 µM on Integrin alpha-V/beta-5 [7]; 0.0065 µM at Integrin alpha-V/beta-5 [4]; 0.74 µM in the series on A498 [5]. Further, the figures for the IC50 in the series on A2780 [6] and with PC-3 were 0.18 µM and 27 µM, respectively. For the same compound, the Activity in the series on Mus musculus [14] and with Mus musculus [17] was 2.5% throughout. In addition, the Drug uptake entry in the series with A498 [16] is given as “Active”.
Take `CC[C@@]1(O)C(=O)OCc2c1cc1n(c2=O)Cc2c-1nc1ccccc1c2/C=N\OCCNC(=O)CCC[C@@H]1NC(=O)[C@@H](Cc2ccccc2)NC(=O)[C@H](CC(=O)O)NC(=O)CNC(=O)[C@H](CCCNC(=N)N)NC1=O`: the IC50 at Integrin alpha-V/beta-5 [1] turned out to be 3.7 µM; at Integrin alpha-V/beta-3 [3], 3.7 µM; at Integrin alpha-V/beta-5 [7] it was 3.1 µM; in the series with A498 [5], 3.2 µM; in the series with A2780 [6] it was 0.4 µM; in the series on PC-3, 15 µM. For the same compound, the AUC with Mus musculus [18] and in the series on Mus musculus [19] was 82 µg/h/mL throughout. Moreover, the Drug uptake result in the series with A498 [16] is “Active”.
